The target of assay [1] is T1, Glutamate NMDA receptor (Rattus norvegicus) (UniProt P35439+Q00959+Q00960+Q00961+Q62645+Q8VHN2+Q9R1M7). Kind of assay: Inhibitory activity evaluated by its ability to displace [3H]CPP from NMDA receptor in rat cortical membranes at 10E-4 concentration of the compound. The format is cell membranes. Summed up: (§1)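 Rat forebrain crude synaptic membranes were pretreated with Triton X-100 and washed in 50 mM Tris-HCl pH 7.6. Membranes (200-400 µg protein/mL) were incubated with 10 nM [3H]CPP and test agent for 15 min at 23 °C, in triplicate. Pellets were collected by centrifugation and counted. Percent inhibition = (T−S)/T×100, where T and S are specific binding without and with test agent.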

In assay [2] the target is Glutamate NMDA receptor. Kind of assay: Inhibitory activity evaluated by its ability to displace [3H]CPP from N-methyl-D-aspartate glutamate receptor in rat cortical membranes at 10E-5 concentration of the compound. It is filed as cell membranes. Summed up: as §1
For assay [3], the species on record is Rattus norvegicus. The assay is described as follows: In vitro antagonist activity by its ability to inhibit glutamate-induced accumulation of [45Ca2+]- in cultured rat cortical neurons. It is filed as functional. The procedure, abridged: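 Cortical neurons came from E18 Sprague-Dawley rat fetuses and were used 14-16 days after plating. Cells were held in Mg-free HBSS with 1.4 mM CaCl2, pH 7.4, at 37 °C and 5% CO2. They were exposed for 30 min to 100 µM L-glutamate (final) plus 45Ca2+ (2 µCi/mL) with test agent, then washed with saline, lysed in water and beta-counted. Baseline uptake without glutamate was subtracted. IC50 came from at least four half-log concentrations, with at least six replicates each.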

Assay [4] concerns the target T1, Glutamate NMDA receptor (Rattus norvegicus). The assay is described as follows: Displacement of [3H]CPP from N-methyl-D-aspartate glutamate receptor of rat cortical membranes. Further details: concentration or dose not given beside the values. As to conditions: Membrane, concentration not given here. It is filed as cell membranes. The procedure, abridged: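 Membranes were crude synaptic membranes from whole brain, minus cerebellum and brainstem, of male Long-Evans rats. They were treated with 0.01% Triton X-100 (37 °C, 30 min) and washed in 50 mM Tris-HCl pH 7.6. Membranes (200-400 µg protein/mL) were incubated with 10 nM [3H]CPP for 15 min at 23 °C, in triplicate. Bound ligand was separated by centrifugation and counted by scintillation. IC50 was fitted by nonlinear least squares from four or more concentrations.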
Background: In a radioligand displacement assay an active substance lowers the binding of a labelled ligand.

The target of assay [5] is Glutamate NMDA receptor. Kind of assay: Inhibitory activity evaluated by its ability to displace [3H]CPP from rat cortical membrane receptor at 10E-5 concentration of the compound. The procedure, abridged: (§2)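 Crude synaptic membranes from whole brain minus cerebellum and brainstem of male Long-Evans rats, treated with 0.01% Triton X-100 at 37 °C for 30 min and washed. Membranes (200-400 µg protein/mL) were incubated with 10 nM [3H]CPP in 50 mM Tris-HCl pH 7.6 for 15 min at 23 °C in triplicate. Bound ligand was separated by centrifugation and counted by liquid scintillation. Inhibition of specific binding was calculated as ((T−S)/T)×100.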

Assay [6] concerns the target Glutamate NMDA receptor. The assay is described as follows: Inhibitory activity evaluated by its ability to displace [3H]CPP from rat cortical membrane N-methyl-D-aspartate glutamate receptor at 10E-5 concentration of the compound. The procedure, abridged:
as §2

Assay [7] deals with Glutamate NMDA receptor. The assay is described as follows: Inhibitory activity evaluated by its ability to displace [3H]CPP from N-methyl-D-aspartate glutamate receptor in rat cortical membranes at 10E-4 concentration of the compound. The format is cell membranes. The procedure, abridged:
as §1

The inhibition is the percentage by which the read-out fell short of the control. `O=C(O)CNCc1ccccc1CP(=O)(O)O` displayed an inhibition in assay [1] of 21%.
What is called IC50 is the concentration needed to halve the response being measured. `N/C(=N\CC(=O)O)c1cccc(CP(=O)(O)O)c1`: the values for the IC50 in assay [2] and in assay [3] were 18 µM and 137 µM, respectively.
Molecule `O=C(O)CNc1ccccc1CP(=O)(O)O` came in with an inhibition in assay [4] of 48%.
In assay [4], `O=C(O)CNCCP(=O)(O)O` registered an inhibition of 14%.
Turning to `O=C(O)C1CN(CP(=O)(O)O)CCN1` (stereo unspecified), the IC50 amounted to 0.065 µM in assay [5] and 5.2 µM in assay [3].
The molecule `CC(NC/C=C\CP(=O)(O)O)C(=O)O` (stereo unspecified) registered an IC50 in assay [6] of 42.4 µM.
In assay [4], `CC(C)C(NCc1cccc(CP(=O)(O)O)c1)C(=O)O` (stereo unspecified) showed an inhibition of 0%.
In assay [4], `O=C(O)CNCCSCP(=O)(O)O` displayed an inhibition of 60%.
`CC(NCc1cccc(CP(=O)(O)O)c1)C(=O)O` (stereo unspecified) registered an inhibition in assay [4] of 31%.
`NC(CCCCCP(=O)(O)O)C(=O)O` (stereo unspecified) [AP-7]: the concentration for half-maximal inhibition (IC50) in assay [3] was determined as 30 µM.
As for `O=C(O)CNCc1ccc(CP(=O)(O)O)cc1`, the IC50 in assay [5] worked out at 2.3 µM; in assay [3], 59 µM.
For the molecule `O=C(O)CNc1cccc(CCP(=O)(O)O)c1`, the inhibition in assay [4] worked out at 0%.
On the same count and under the same terms, the same measure for `O=C(O)CNc1ccccc1P(=O)(O)O`: 27%.
Take `O=C(O)CNc1ccccc1C(=O)O`: in assay [3], the half-inhibitory concentration (IC50) was more than 250 µM.
In assay [3], `O=C(O)C1CN(CCCP(=O)(O)O)CCN1` (stereo unspecified) showed an IC50 of 2.4 µM.
Turning to `O=C(O)CNC/C=C/CP(=O)(O)O`, the 50% inhibitory concentration (IC50) in assay [5] is 1 µM; in assay [3], 16.7 µM.
For `O=C(O)CNCc1cccc(CP(=O)(O)O)c1`, in that order: 2.4 µM and 40 µM.
In turn, `O=C(O)CNCCCCP(=O)(O)O` showed an inhibition in assay [4] of 17%.
Same read-out and setting: next, `CC(NCc1ccccc1CP(=O)(O)O)C(=O)O` (stereo unspecified): 4%; `O=C(O)CNc1cccc(/C=C/CP(=O)(O)O)c1`: 13%; `O=C(O)CNc1ccccc1/C=C/P(=O)(O)O`: 9%.
On the same count and under the same terms, the same measure for `O=C(O)CNCCCP(=O)(O)O`: 3%.
Consider `O=C(O)CNc1cccc(CCCP(=O)(O)O)c1`, for which the inhibition in assay [4] amounted to 5%.
Take `O=C(O)CNCC/C=C\P(=O)(O)O`: the IC50 came to 2.25 µM in assay [6] and 36 µM in assay [3].
In assay [1], `O=C(O)CNCc1cccc(P(=O)(O)O)c1` had an inhibition of 21%.
In assay [4], `O=C(O)CNCC[S+]([O-])CP(=O)(O)O` (stereo unspecified) returned an inhibition of 4%.
Turning to `O=C(O)CNCCc1cccc(CP(=O)(O)O)c1`, the values for the IC50 in assay [7] and in assay [3] were 13.7 µM and 144 µM, respectively.
For `O=C(O)CNc1ccccc1CCP(=O)(O)O`, in assay [1], the inhibition is 0%.
For `NC(CCCP(=O)(O)O)C(=O)O` (stereo unspecified), in assay [3], the IC50 was determined as 6.1 µM.

For the origin of these results see ChEMBL document CHEMBL1125433, “Exploration of N-phosphonoalkyl-, N-phosphonoalkenyl-, and N-(phosphonoalkyl)phenyl-spaced alpha-amino acids as competitive N-methyl-D-aspartic acid antagonists” (J Med Chem, 1992).
